For 12 compounds, selectivity ratio, IC50 and IC90 results are on record in ChEMBL document CHEMBL3600329, “Synthesis, biological profiling and mechanistic studies of 4-aminoquinoline-based heterodimeric compounds with dual trypanocidal-antiplasmodial activity” (Bioorg Med Chem, 2015).

Data set [1] can be described thus: Selectivity index, ratio of IC50 for rat L6 cells to IC50 for chloroquine-resistant Plasmodium falciparum K1. It counts as toxicity, cell-based. The settings on record: read-out: Ratio IC50. The essentials:
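IC50 ratio, L6 over P. falciparum K1. L6 cells seeded at 1×10^4 mL⁻¹ with compound, 6 days at 37 °C, resazurin added, fluorescence after 8 h. Parasites in A+ erythrocytes (2.5% haematocrit, 1% parasitaemia) with twofold dilutions, 48 h at 37 °C in low-oxygen gas; growth read by LDH activity at 550 nm.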

The subject of the next data set is Trypanosoma brucei. The experiment in a line: Trypanocidal activity against bloodstream form of Trypanosoma brucei 221 assessed as inhibition of parasite growth at pH 7.4 after 48 hrs by Spectramax plate reader analysis. In kind it is functional, organism-based. The settings on record: Trypanosoma brucei, 221, 48 h. Put shortly: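 Bloodstream-form T. brucei strain 221 grown at 37 °C in modified Iscove's medium; log-phase cells diluted to 0.25 × 10^5 mL⁻¹, exposed to a range of compound concentrations in triplicate at 37 °C. Resazurin added after 48 h, read after a further 16 h. IC50 and IC90 = concentrations inhibiting growth 50% and 90%; mean of triplicate experiments ± SEM.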

Data set [2] is described as follows: Selectivity index, ratio of IC50 for rat L6 cells to IC50 for bloodstream form of Trypanosoma brucei 221. It counts as toxicity, cell-based. The settings on record: read-out: Ratio IC50. Put shortly: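 IC50 ratio, L6 over T. brucei. L6 cells seeded at 1×10^4 mL⁻¹ with compound, 6 days at 37 °C, then resazurin, 8 h more, fluorescence read. Log-phase bloodstream T. brucei 221 in modified Iscove's medium at 0.25 × 105 mL⁻¹, compound range in triplicate, 37 °C; resazurin at 48 h, read after 16 h more.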

In the next data set the test system is L6. Briefly: Cytotoxicity against rat L6 cells assessed as inhibition of cell growth after 6 days by Spectramax fluorescence plate reader analysis. The following applies: L6, 144 h. In kind it is cell-based. The essentials: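 L6 rat skeletal myoblasts seeded at 1×10^4 mL⁻¹ in growth medium containing a range of compound concentrations, incubated 6 days at 37 °C; resazurin added, fluorescence read after a further 8 h. IC50 = concentration inhibiting growth by 50%; mean of triplicate experiments ± SEM.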

For a further data set, the system named is Plasmodium falciparum. Briefly: Antiplasmodial activity against chloroquine-resistant Plasmodium falciparum K1 infected in human A+ erythrocytes assessed as inhibition of parasite growth after 48 hrs by LDH assay. The following applies: K1, 48 h. It counts as functional, organism-based. Put shortly: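 Ring-stage cultures in human A+ erythrocytes (RPMI 1640, A+ serum, D-glucose), 2.5% haematocrit, 1% parasitaemia; twofold serial dilutions in duplicate, DMSO ≤0.5% final. 48 h at 37 °C under 93% N2/3% O2/4% CO2. Growth read as lactate dehydrogenase activity (APAD, lactate, diaphorase, NBT; 550 nm); % inhibition vs controls; IC50 by linear regression; mean of triplicate experiments.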

Turning to `CC1=CC2Cc3nc4cc(Cl)ccc4c(NCCCCCCCCCCNc4c5c(nc6cc(Cl)ccc46)CCCC5)c3C(C1)C2` (stereo not drawn), the selectivity ratio in data set [1] worked out at 1.3; in data set [2] it was 15. Besides, the IC50 was 170 nM in the data set on Trypanosoma brucei, 2630 nM with L6 and 2100 nM with Plasmodium falciparum. The IC90 in the data set with Trypanosoma brucei came to 490 nM.

For the compound `CCC1=C[C@@H]2Cc3nc4cc(Cl)ccc4c(NCCN4CCC(CC5Cc6cc(OC)c(OC)cc6C5)CC4)c3[C@H](C1)C2`, the results for the selectivity ratio in data set [1] and in data set [2] were below 0.89 and 22, respectively. Further, the figures for the IC50 in the data set with Trypanosoma brucei, in the data set with L6 and in the data set on Plasmodium falciparum were 290 nM, 6290 nM and above 7050 nM, respectively. The 90% effect concentration (IC90) in the data set with Trypanosoma brucei was 720 nM.

`CC1=CC2Cc3nc4cc(Cl)ccc4c(NCCCN(C)CCCNc4c5c(nc6ccccc46)CCCC5)c3C(C1)C2` (stereo not drawn): the figures for the selectivity ratio in data set [1] and in data set [2] were below 2.3 and below 3.1, respectively. The IC50 is 320 nM in the data set on Trypanosoma brucei, below 1000 nM in the data set on L6 and 430 nM with Plasmodium falciparum. For the same compound, the 90% effect concentration (IC90) in the data set on Trypanosoma brucei was determined as 450 nM.

As for `COc1cc2c(cc1OC)CC(CC1CCN(CCNc3c4c(nc5cc(Cl)ccc35)CC3C=C(C)CC4C3)CC1)C2` (stereo not drawn), the selectivity ratio in data set [1] was below 1; in data set [2] it was 14. The IC50 was 490 nM in the data set on Trypanosoma brucei, 6760 nM in the data set on L6 and above 7010 nM in the data set on Plasmodium falciparum. In addition, the concentration for an effect of 90% (IC90) with Trypanosoma brucei is 1180 nM.

On to `COc1cc2c(cc1OC)CC(CC1CCN(CCNc3c4c(nc5cc(Cl)ccc35)CCCC4)CC1)C2`, for which the figures for the selectivity ratio in data set [1] and in data set [2] were below 0.31 and 2.5, respectively. Also, the IC50 is 970 nM with Trypanosoma brucei, 2420 nM in the data set on L6 and above 7720 nM with Plasmodium falciparum. Also, in the data set on Trypanosoma brucei, the IC90 worked out at 2390 nM.

Take `CC1=CC2Cc3nc4cc(Cl)ccc4c(NCCCCCCNc4c5c(nc6ccccc46)CCCC5)c3C(C1)C2` (stereo not drawn): the selectivity ratio worked out at 0.39 in data set [1] and 2.5 in data set [2]. The figures for the half-maximal inhibitory concentration (IC50) in the data set with Trypanosoma brucei, in the data set with L6 and in the data set on Plasmodium falciparum were 470 nM, 1170 nM and 2990 nM, respectively. In the data set on Trypanosoma brucei, the IC90 is 660 nM.

`CC1=CC2Cc3nc4cc(Cl)ccc4c(NCCCCCCCCCNc4c5c(nc6cc(Cl)ccc46)CCCC5)c3C(C1)C2` (stereo not drawn): the selectivity ratio is below 5.9 in data set [1] and 167 in data set [2]. Besides, the IC50 was 240 nM with Trypanosoma brucei, 40000 nM in the data set with L6 and above 6820 nM in the data set with Plasmodium falciparum. For the same compound, the IC90 with Trypanosoma brucei was 520 nM.

`COc1cc2c(cc1OC)C(=O)C(CC1CCN(CCNc3c4c(nc5cc(Cl)ccc35)CCCC4)CC1)C2` (stereo not drawn): the selectivity ratio is below 0.62 in data set [1] and below 10 in data set [2]. Also, the IC50 was 300 nM in the data set on Trypanosoma brucei, below 3000 nM in the data set on L6 and 4860 nM in the data set on Plasmodium falciparum. Also, in the data set on Trypanosoma brucei, the IC90 was 680 nM.

In the case of `CC1=CC2Cc3nc4cc(Cl)ccc4c(NCCCCCCCCNc4c5c(nc6cc(Cl)ccc46)CCCC5)c3C(C1)C2` (stereo not drawn), the selectivity ratio in data set [1] was below 0.14; in data set [2], 5.7. The IC50 in the data set with Trypanosoma brucei was 170 nM; in the data set on L6, 970 nM; in the data set with Plasmodium falciparum, above 7140 nM. Further, in the data set with Trypanosoma brucei, the IC90 amounted to 460 nM.

Take `CC1=CC2Cc3nc4cc(Cl)ccc4c(NCCCN(C)CCCNc4c5c(nc6cc(Cl)ccc46)CCCC5)c3C(C1)C2` (stereo not drawn): the selectivity ratio in data set [1] was below 1.9; in data set [2] it was below 3.6. Further, the IC50 was 280 nM in the data set on Trypanosoma brucei, below 1000 nM in the data set on L6 and 520 nM in the data set with Plasmodium falciparum. For the same compound, the IC90 in the data set on Trypanosoma brucei is 400 nM.

Consider `CC1=CC2Cc3nc4cc(Cl)ccc4c(NCCCCCCCCCCNc4c5c(nc6ccccc46)CCCC5)c3C(C1)C2` (stereo not drawn), for which, in the data set on Trypanosoma brucei, the IC50 is 140 nM and the IC90 turned out to be 480 nM. The selectivity ratio in data set [2] was found to be 12. Further, the IC50 in the data set on L6 worked out at 1670 nM.

As for `COc1cc2c(cc1OC)C(=O)C(CC1CCN(CCCNc3c4c(nc5ccccc35)CCCC4)CC1)C2` (stereo not drawn), the values for the IC50 in the data set on Trypanosoma brucei and with L6 were 280 nM and below 1000 nM, respectively. In addition, the IC90 with Trypanosoma brucei is 620 nM. The selectivity ratio in data set [2] is below 3.6.

What is called IC50 is the concentration at which inhibition is half-maximal. In general, IC90 refers to the concentration at which the effect reaches the 90% level.
